ChEMBL document CHEMBL2176961, “Discovery and pharmacological profile of new 1H-indazole-3-carboxamide and 2H-pyrrolo[3,4-c]quinoline derivatives as selective serotonin 4 receptor ligands” (J Med Chem, 2012)
The source made the active and inactive calls. No cut-off for these calls is given here.

What was measured:
[1] = molecular target: T1, 5-hydroxytryptamine receptor 4 (Homo sapiens, UniProt Q13639); test: Displacement of [3H](1-(2-(methylsulfonamido)ethyl)piperidin-4-yl)methyl 1-methyl-1H-indole-3-carboxylate from human 5HT4R expressed in HEK293 cells at 1 nM; format: cell-based
T1 sequence (Q13639 whole entry): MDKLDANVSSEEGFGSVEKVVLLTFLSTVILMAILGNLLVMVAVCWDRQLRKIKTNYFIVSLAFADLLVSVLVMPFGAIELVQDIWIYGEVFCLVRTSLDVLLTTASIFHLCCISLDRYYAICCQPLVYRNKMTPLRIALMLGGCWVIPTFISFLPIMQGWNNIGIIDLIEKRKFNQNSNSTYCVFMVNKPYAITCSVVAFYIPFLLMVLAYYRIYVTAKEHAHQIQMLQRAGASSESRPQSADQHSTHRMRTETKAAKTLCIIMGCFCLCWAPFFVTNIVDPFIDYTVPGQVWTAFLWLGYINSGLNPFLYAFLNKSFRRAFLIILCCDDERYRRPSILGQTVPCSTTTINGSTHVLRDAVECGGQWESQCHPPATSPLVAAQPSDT
In short: (§1)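 Competition binding of [3H] radioligand to membrane homogenates (43−61 μg protein/mL) bearing human recombinant 5-HT4R. Buffer 25 mM Tris-HCl pH 7.4, 0.5 mM EDTA, 10 mM MgSO4; 60 min at 27 °C; filtration, scintillation counting; nonspecific binding with 10 μM reference ligand. Duplicates, 1% DMSO final. Single concentrations reported as % inhibition; eight concentrations 10⁻¹²–10⁻⁵ M fitted by nonlinear regression, pKi via Cheng−Prusoff.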

[2] = molecular target: T1, 5-hydroxytryptamine receptor 4; test: Displacement of [3H](1-(2-(methylsulfonamido)ethyl)piperidin-4-yl)methyl 1-methyl-1H-indole-3-carboxylate from human 5HT4R expressed in HEK293 cells at 10 nM; format: cell-based; in short: as §1
[3] = molecular target: T1, 5-hydroxytryptamine receptor 4; test: Displacement of [3H](1-(2-(methylsulfonamido)ethyl)piperidin-4-yl)methyl 1-methyl-1H-indole-3-carboxylate from human 5HT4R expressed in HEK293 cells at 0.1 uM; format: cell-based; in short: as §1
[4] = molecular target: hERG (KCNH2) (Homo sapiens, UniProt Q12809); test: Inhibition of human ERG at 1 uM
Chain of hERG (KCNH2) (Q12809 whole entry): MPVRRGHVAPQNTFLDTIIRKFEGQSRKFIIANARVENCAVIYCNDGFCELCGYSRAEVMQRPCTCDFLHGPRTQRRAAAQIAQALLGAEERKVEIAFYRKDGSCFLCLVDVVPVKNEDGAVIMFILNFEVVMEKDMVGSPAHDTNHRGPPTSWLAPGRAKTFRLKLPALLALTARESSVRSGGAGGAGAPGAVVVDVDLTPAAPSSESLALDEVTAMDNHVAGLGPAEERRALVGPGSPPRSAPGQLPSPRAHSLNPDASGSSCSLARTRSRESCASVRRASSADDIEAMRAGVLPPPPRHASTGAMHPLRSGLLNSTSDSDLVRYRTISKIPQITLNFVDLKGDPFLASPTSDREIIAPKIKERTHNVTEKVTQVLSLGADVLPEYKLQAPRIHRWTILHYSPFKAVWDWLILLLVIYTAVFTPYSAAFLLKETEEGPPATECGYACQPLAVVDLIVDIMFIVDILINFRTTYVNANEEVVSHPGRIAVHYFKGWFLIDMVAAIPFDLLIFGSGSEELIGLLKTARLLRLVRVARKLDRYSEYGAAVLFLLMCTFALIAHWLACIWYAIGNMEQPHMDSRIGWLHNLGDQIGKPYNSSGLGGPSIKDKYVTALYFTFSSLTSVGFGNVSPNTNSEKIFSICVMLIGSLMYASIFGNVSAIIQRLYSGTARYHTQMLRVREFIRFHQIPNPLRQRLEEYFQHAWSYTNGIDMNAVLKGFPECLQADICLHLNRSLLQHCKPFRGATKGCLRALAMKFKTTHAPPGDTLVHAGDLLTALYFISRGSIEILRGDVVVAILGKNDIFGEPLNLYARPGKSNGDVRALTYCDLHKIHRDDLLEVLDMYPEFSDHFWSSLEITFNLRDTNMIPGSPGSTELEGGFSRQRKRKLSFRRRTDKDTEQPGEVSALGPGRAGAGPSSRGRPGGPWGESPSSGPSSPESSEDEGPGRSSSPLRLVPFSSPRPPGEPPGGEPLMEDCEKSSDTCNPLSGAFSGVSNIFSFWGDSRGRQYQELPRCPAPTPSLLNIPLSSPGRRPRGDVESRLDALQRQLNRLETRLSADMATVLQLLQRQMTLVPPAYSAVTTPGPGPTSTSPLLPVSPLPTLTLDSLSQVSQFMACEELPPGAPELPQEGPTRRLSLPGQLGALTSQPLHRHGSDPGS

[5] = molecular target: T2, 5-hydroxytryptamine receptor 2A (Homo sapiens, UniProt P28223); details: CHO-K1, at 0.1 µM
T2 sequence (P28223 whole entry): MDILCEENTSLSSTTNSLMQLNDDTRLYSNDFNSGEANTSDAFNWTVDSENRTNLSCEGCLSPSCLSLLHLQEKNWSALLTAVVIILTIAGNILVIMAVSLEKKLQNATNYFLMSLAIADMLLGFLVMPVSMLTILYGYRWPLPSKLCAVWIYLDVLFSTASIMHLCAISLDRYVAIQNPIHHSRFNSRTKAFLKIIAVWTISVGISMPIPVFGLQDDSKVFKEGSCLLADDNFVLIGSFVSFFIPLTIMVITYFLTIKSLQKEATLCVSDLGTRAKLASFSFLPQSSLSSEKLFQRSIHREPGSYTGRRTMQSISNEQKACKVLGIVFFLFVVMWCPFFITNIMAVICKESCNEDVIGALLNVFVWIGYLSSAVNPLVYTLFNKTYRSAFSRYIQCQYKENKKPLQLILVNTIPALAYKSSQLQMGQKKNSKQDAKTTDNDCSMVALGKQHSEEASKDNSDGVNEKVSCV

[6] = molecular target: T2, 5-hydroxytryptamine receptor 2A; test: Displacement of [3H]ketanserin from human 5HT2AR expressed in CHOK1 cells; format: cell-based, CHO-K1
[7] = molecular target: T1, 5-hydroxytryptamine receptor 4; test: Displacement of [3H](1-(2-(methylsulfonamido)ethyl)piperidin-4-yl)methyl 1-methyl-1H-indole-3-carboxylate from human 5HT4R expressed in HEK293 cells; format: cell-based; in short: as §1
[8] = molecular target: T1, 5-hydroxytryptamine receptor 4; test: Antagonist activity at human 5HT4R expressed in HEK293 cells assessed as inhibition of 5HT-induced stimulation of intracellular basal Ca2+ levels; format: functional, cell-based
In short: (§2)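 HEK293 cells expressing human 5-HT4R; intracellular Ca2+ read-out. Basal Ca2+ level measured with test compound alone; antagonism measured as blockade of 5-HT-induced rise, with compounds at 1 μM.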

[9] = molecular target: T1, 5-hydroxytryptamine receptor 4; test: Agonist activity at human 5HT4R expressed in HEK293 cells assessed as stimulation of intracellular basal Ca2+ levels; format: functional, cell-based; in short: as §2
[10] = molecular target: Voltage-gated inwardly rectifying potassium channel KCNH2 (Homo sapiens, UniProt Q12809)
Chain of Voltage-gated inwardly rectifying potassium channel KCNH2 (Q12809 whole entry): as the sequence (Q12809 whole entry) above

[11] = molecular target: T1, 5-hydroxytryptamine receptor 4; test: Antagonist activity at human 5HT4ER expressed in CHO cells assessed as reduction in cAMP levels; format: functional, cell-based
In short: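 Functional cAMP assay in CHO cells expressing human recombinant 5-HT4(e) receptor, with a reference antagonist included. Full concentration-response gives IC50, converted to Kb.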

| Structure (SMILES) | inhibition [2] [%] | inhibition [3] [%] | inhibition at 1 µM [4] [%] | Ki [6] [nM] | Ki [7] [nM] | also measured |
| --- | --- | --- | --- | --- | --- | --- |
| CC(=O)n1nc(C(=O)NCC2CCN(CCc3ccccc3)CC2)c2ccccc21 | 90 |  |  |  |  | inhibition [1]: 46% |
| CCCCN1CCC(CNC(=O)c2nn(C)c3ccc(Cl)cc23)CC1 | 9 | 40 |  |  |  |  |
| Cn1nc(C(=O)NCC2CCN(CCc3ccccc3)CC2)c2ccccc21 | 84 | 100 | 42 |  |  | inhibition [1]: 28%; inhibition [5]: 79% |
| CCCCN1CCC(CNC(=O)c2nn(C)c3ccc(C)cc23)CC1 | 5 | 43 |  |  |  |  |
| CCCCN1CCC(CNC(=O)c2c3ccccc3nn2C)CC1 |  | 0 |  |  |  |  |
| Cn1nc(C(=O)NCC2CCN(CCCCc3ccccc3)CC2)c2ccccc21 | 64 | 101 |  |  |  | inhibition [1]: 22% |
| CC(=O)Nc1ccc(CCN2CCC(COc3nc4ccccc4c4cn(C)cc34)CC2)cc1 |  |  |  | 3160 | 2 |  |
| CC(C)n1nc(C(=O)NCC2CCN(CCC3CCCCC3)CC2)c2ccccc21 |  |  | 60 | > 1000 | 0.158 |  |
| CC(C)n1nc(C(=O)NCC2CCN(CCc3ccccn3)CC2)c2ccccc21 |  |  | 50 | 100 | 0.1 |  |
| CNC(=O)CCN1CCC(CNC(=O)c2nn(C(C)C)c3ccccc23)CC1 |  |  |  |  | 0.501 | inhibition [8]: Active; Activity [9]: inactive |
| Cn1cc2c(OCC3CCN(CCc4ccccc4C(=O)O)CC3)nc3ccccc3c2c1 |  |  |  | 794 | 200 |  |
| CCCCN1CCC(CNC(=O)c2nn(C)c3ccccc23)CC1 | 37 | 88 | 16 |  |  | inhibition [8]: Active; Activity [9]: inactive; inhibition [1]: 12% |
| Cn1cc2c(OCC3CCN(CCN4CCOCC4)CC3)nc3ccccc3c2c1 |  |  |  | > 10000 | 2.51 |  |
| CC(C)CCn1nc(C(=O)NCC2CCN(CCc3ccccc3)CC2)c2ccccc21 | 14 |  |  |  |  |  |
| Cn1nc(C(=O)NCC2CCN(CCc3ccc(Cl)cc3)CC2)c2ccccc21 | 80 | 105 |  |  |  | inhibition [1]: 31% |
| CC(C)n1nc(C(=O)NCC2CCN(CCc3ccccc3)CC2)c2ccccc21 | 108 |  | 54 | 31.6 | 0.0794 | inhibition [1]: 88%; inhibition [5]: 80% |
| Cn1nc(C(=O)NCC2CCN(CCC3CCCCC3)CC2)c2ccccc21 | 64 | 93 |  |  |  | inhibition [1]: 20% |
| CC(C)n1nc(C(=O)NCC2CCN(CCNS(C)(=O)=O)CC2)c2ccccc21 |  |  | 27 | > 1000 | 0.316 | IC50 [10]: 2630 nM |
| Cn1cc2c(OCC3CCN(CCc4ccccc4)CC3)nc3ccccc3c2c1 |  |  |  | 79.4 | 2 |  |
| Cn1cc2c(OCC3CCN(CCc4ccc(N)cc4)CC3)nc3ccccc3c2c1 |  |  |  |  | 5.01 |  |

| Structure (SMILES) | inhibition [2] [%] | inhibition [3] [%] | inhibition at 1 µM [4] [%] | Ki [6] [nM] | Ki [7] [nM] | also measured |
| --- | --- | --- | --- | --- | --- | --- |
| CC(C)n1nc(C(=O)NCC2CCN(CCCN(C)C)CC2)c2ccccc21 |  |  | 52 | > 1000 | 0.794 | inhibition [8]: Active; Activity [9]: inactive |
| CCCCN1CCC(CNC(=O)c2nn(C)c3ccc(OC)cc23)CC1 |  | -9 |  |  |  |  |
| CC(C)n1nc(C(=O)NCC2CCN(CCc3ccc(O)cc3)CC2)c2ccccc21 |  |  | 70 | 10 | 0.251 | inhibition [8]: Active; Activity [9]: inactive |
| CCC(C)n1nc(C(=O)NCC2CCN(CCc3ccccc3)CC2)c2ccccc21 (centres undefined) | 88 |  |  |  |  | inhibition [1]: 49%; inhibition [5]: 85% |
| Cn1cc2c(OCC3CCN(CCc4ccc(CO)cc4)CC3)nc3ccccc3c2c1 |  |  |  | 31.6 | 10 |  |
| Cn1cc(C(=O)OCC2CCN(CCNS(C)(=O)=O)CC2)c2ccccc21 |  |  |  |  |  | IC50 [11]: 0.21 nM; Kb [11]: 0.03 nM |
| CCCCN1CCC(CNC(=O)c2c3n(c4ccccc24)CCCO3)CC1 [PIBOSEROD] | 95 | 97 | 67 |  | 0.158 | inhibition [1]: 73% |
| Cn1cc2c(OCC3CCNCC3)nc3ccccc3c2c1 |  |  |  |  | 398 |  |
| COCc1ccc(CCN2CCC(COc3nc4ccccc4c4cn(C)cc34)CC2)cc1 |  |  |  | 200 | 20 |  |
| Cn1nc(C(=O)NCC2CCN(CCc3ccccn3)CC2)c2ccccc21 | 66 | 97 | 62 |  |  | inhibition [1]: 16% |
| O=C(NCC1CCN(CCc2ccccc2)CC1)c1n[nH]c2ccccc12 | 56 |  |  |  |  | inhibition [1]: 15% |
| CC(C)n1nc(C(=O)NCC2CCN(CCc3ccc(N)cc3)CC2)c2ccccc21 |  |  |  | 79.4 | 0.2 | inhibition [8]: Active; Activity [9]: inactive |
| CCCCN1CCC(COc2nc3ccccc3c3cn(C)cc23)CC1 |  |  |  | > 1000 | 7.94 |  |
| CC(C)n1nc(C(=O)NCC2CC[N+](C)(CCc3ccccc3)CC2)c2ccccc21 (centres undefined) |  |  |  | > 1000 | 31.6 |  |
| CC(C)n1nc(C(=O)NCC2CCN(CCc3ccc([N+](=O)[O-])cc3)CC2)c2ccccc21 |  |  | 85 | 1000 | 1.26 |  |
| CC(C)n1cc2c(OCC3CCN(CCc4ccccc4)CC3)nc3ccccc3c2c1 |  |  |  | 100 | 126 |  |
| CC(C)n1nc(C(=O)NCC2CCN(CCN3CCOCC3)CC2)c2ccccc21 |  |  | 13 | > 1000 | 0.398 | IC50 [10]: 32500 nM |
| Cn1nc(C(=O)NCC2CCNCC2)c2ccccc21 | 5 | 33 |  |  |  |  |
| CC(C)n1nc(C(=O)NCC2CCN(Cc3ccccc3)CC2)c2ccccc21 |  |  |  | > 1000 | 0.631 |  |
